Measured values: ChEMBL document CHEMBL1130343, “Folate-based inhibitors of thymidylate synthase: synthesis and antitumor activity of gamma-linked sterically hindered dipeptide analogues of 2-desamino-2-methyl-N10-propargyl-5,8-dideazafolic acid (ICI 198583)” (J Med Chem, 1997)

Assays:
Mus musculus [1] = species on record: Mus musculus; experiment: Compound was tested for inhibition of L1210:1565 cell growth in mouse.; type: functional, organism-based
Procedure, shortened: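 Growth inhibition measured in L1210:1565, a mouse L1210 mutant line with an impaired reduced folate/MTX transport carrier. The line was selected for resistance to CI-920, an RFC-transported agent, and is cross-resistant to MTX. Result expressed as IC50.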

Thymidylate synthase = Thymidylate synthase (Mus musculus, UniProt P07607); experiment: Inhibition of Thymidylate Synthase(TS) from mouse L1210 cells; type: cell-based; settings: read-out: Ki app
Thymidylate synthase, sequence (P07607 whole entry): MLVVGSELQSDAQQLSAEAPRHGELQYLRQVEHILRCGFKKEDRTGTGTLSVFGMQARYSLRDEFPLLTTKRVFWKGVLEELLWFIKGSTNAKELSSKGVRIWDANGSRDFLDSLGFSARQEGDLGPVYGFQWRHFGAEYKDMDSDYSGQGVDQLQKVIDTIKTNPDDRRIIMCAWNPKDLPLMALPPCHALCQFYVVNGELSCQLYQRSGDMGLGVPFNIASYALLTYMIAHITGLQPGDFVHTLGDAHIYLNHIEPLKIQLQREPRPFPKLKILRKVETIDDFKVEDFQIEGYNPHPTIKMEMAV

WIL2 = experiment: Compound was tested for inhibition of human W1L2 cell growth.; type: functional, cell-based
Mus musculus [2] = species on record: Mus musculus; experiment: Compound was tested for inhibition of L1210:R D1694 cell growth in mouse.; type: functional, organism-based; settings: L1210 (RD1694)
Mus musculus [3] = species on record: Mus musculus; experiment: Compound was tested for inhibition of L1210 cell growth in mouse.; type: functional, organism-based

## C#CCN(Cc1ccc2nc(C)nc(O)c2c1)c1ccc(C(=O)N[C@@H](CCC(=O)NC(C)(C)C(=O)O)C(=O)O)cc1
Mus musculus [1]
  IC50: 70 µM
Thymidylate synthase
  Ki: 0.042 µM
WIL2
  IC50: 0.31 µM
Mus musculus [2]
  IC50: 7.1 µM
Mus musculus [3]
  IC50: 2.5 µM
